ChEMBL document CHEMBL4396885, “Thioether-based 2-aminobenzamide derivatives: Novel HDAC inhibitors with potent in vitro and in vivo antitumor activity” (Eur J Med Chem, 2019)

Legend:
[1] = Half life in ICR mouse at 4 mg/kg, iv after 0.08 to 24 hrs by LC-MS/MS analysis; assay type: ADME, organism-based; conditions: in vivo
In short: (§1)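 Male ICR mice (29.7~37.4 g), single iv dose 4 mg/kg in DMSO:40% SBE-β-CD 20:80 (v/v). Retro-orbital blood at 0.08–24 h into EDTA-K2 tubes; plasma protein-precipitated with acetonitrile containing internal standards, analysed by LC-MS/MS; n=3 per time point; noncompartmental analysis.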

[2] = tested on: A549; experiment: Induction of apoptosis in human A549 cells after 48 hrs by Annexin V-FITC/propidium iodide staining based flow cytometry; assay type: functional, cell-based
In short: (§2)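 A549 seeded 4×10⁶ cells/well, dosed after 12 h with compound at various concentrations, harvested after 48 h. Resuspended in annexin-binding buffer, stained with Annexin V-FITC and propidium iodide for 15 min in the dark, analysed by flow cytometry; means of three separate experiments.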

[3] = tested on: A549; experiment: Induction of apoptosis in human A549 cells assessed as early apoptotic cells at 2 uM after 48 hrs by Annexin V-FITC/propidium iodide staining based flow cytometry (reference value: 1.19%); assay type: functional; in short: as §2
[4] = tested on: A549; experiment: Induction of apoptosis in human A549 cells assessed as viable cells at 1 uM after 48 hrs by Annexin V-FITC/propidium iodide staining based flow cytometry (reference value: 98%); assay type: functional; conditions: A549, 48 h, read-out: Activity; in short: as §2
[5] = target: Histone deacetylase; experiment: Inhibition of HDAC in human HeLa cell nuclear extract assessed as decrease in deacetylation of FLUOR DE LYS Green substrate preincubated for 10 mins followed by substrate addition and measured after 30 mins by fluorescence based assay; assay type: cell-free
[6] = Clearance in ICR mouse at 4 mg/kg, iv after 0.08 to 24 hrs by LC-MS/MS analysis; assay type: ADME, organism-based; conditions: in vivo; in short: as §1
[7] = tested on: SMMC-7721; experiment: Antiproliferative activity against human SMMC7721 cells assessed as growth inhibition at 8 uM after 72 hrs by CCK-8 assay relative to control; assay type: functional; conditions: SMMC-7721, 72 h, read-out: GI
[8] = tested on: A549; experiment: Antitumor activity against human A549 cells xenografted in Balb/c nude mouse assessed as tumor growth inhibition at 25 mg/kg, ip administered twice per day for 21 days relative to control; assay type: functional; conditions: 504 h, read-out: TGI
In short: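 Female BALB/c nude mice, 5–6 weeks, implanted s.c. in right axilla with 3×10⁶ A549 cells; randomized at ~95 mm³ tumor volume, 4 per group. Dosed ip 25 mg/kg twice daily for 21 days; vehicle controls got DMA & 5% Solutol HS-15 (5:95). Tumor size (V=length×width²/2) and body weight measured every 3 days; TGI from volume change relative to control.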

[9] = tested on: NIH3T3; experiment: Cytotoxicity against mouse NIH/3T3 cells assessed as reduction in cell viability after 72 hrs by CCK-8 assay; assay type: cell-based; conditions: NIH3T3, 72 h
[10] = tested on: A549; experiment: Antiproliferative activity against human A549 cells assessed as decrease in cell viability after 72 hrs by CCK-8 assay; assay type: functional, cell-based; conditions: A549, 72 h
In short: (§3)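 Cells grown to 70–85% confluence (A375, A549, HCT116 in RPMI1640; HeLa, SMMC7721 in DMEM; 10% FBS, 37 °C, 5% CO2), seeded 4000/well, dosed after 12 h across a concentration range, incubated 72 h, then CCK-8 for 1 h; absorbance at 450 nm. IC50 as mean ± SD of three separate experiments.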

[11] = tested on: A549; experiment: Cell cycle arrest in human A549 cells assessed as accumulation of cells at G2/M phase at 2 uM after 48 hrs by propidium iodide staining-based flow cytometry (reference value: 13.62%); assay type: functional
[12] = tested on: A549; experiment: Cell cycle arrest in human A549 cells assessed as accumulation of cells at G0/G1 phase at 0.5 uM after 48 hrs by propidium iodide staining-based flow cytometry (reference value: 73.35%); assay type: functional
[13] = tested on: A-375; experiment: Antiproliferative activity against human A375 cells assessed as growth inhibition at 2 uM after 72 hrs by CCK-8 assay relative to control; assay type: functional; conditions: A-375, 72 h, read-out: GI
[14] = tested on: A549; experiment: Induction of apoptosis in human A549 cells assessed as late apoptotic cells at 2 uM after 48 hrs by Annexin V-FITC/propidium iodide staining based flow cytometry (reference value: 0.637%); assay type: functional; in short: as §2
[15] = tested on: HCT-116; experiment: Antiproliferative activity against human HCT116 cells assessed as growth inhibition at 2 uM after 72 hrs by CCK-8 assay relative to control; assay type: functional; conditions: HCT-116, 72 h, read-out: GI
[16] = target: Histone deacetylase 3/NCoR1 (Homo sapiens, UniProt O15379); experiment: Inhibition of recombinant human HDAC3/NCOR1 assessed as decrease in deacetylation of FLUOR DE LYS SIRT1 substrate preincubated for 10 mins followed by substrate addition and measured after 30 mins by fluorescence based assay; assay type: protein-complex assay
[17] = tested on: A549; experiment: Inhibition of colony formation in human A549 cells incubated for 10 to 14 days by crystal violet staining based assay; assay type: functional, cell-based
In short: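 A549 seeded 3000 cells/well, treated after 12 h at 0.5, 1 and 2 µM, grown 10–14 days, fixed in 4% paraformaldehyde for 15 min and stained with 0.1% crystal violet.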

[18] = tested on: A549; experiment: Cell cycle arrest in human A549 cells assessed as accumulation of cells at G0/G1 phase at 1 uM after 48 hrs by propidium iodide staining-based flow cytometry (reference value: 73.35%); assay type: functional
[19] = tested on: A549; experiment: Cell cycle arrest in human A549 cells assessed as accumulation of cells at S phase at 0.5 uM after 48 hrs by propidium iodide staining-based flow cytometry (reference value: 12.83%); assay type: functional
[20] = tested on: HeLa; experiment: Antiproliferative activity against human HeLa cells assessed as growth inhibition at 8 uM after 72 hrs by CCK-8 assay relative to control; assay type: functional; conditions: read-out: GI
[21] = tested on: A549; experiment: Induction of apoptosis in human A549 cells assessed as early apoptotic cells at 1 uM after 48 hrs by Annexin V-FITC/propidium iodide staining based flow cytometry (reference value: 1.19%); assay type: functional; in short: as §2
[22] = tested on: A549; experiment: Induction of apoptosis in human A549 cells assessed as late apoptotic cells at 0.5 uM after 48 hrs by Annexin V-FITC/propidium iodide staining based flow cytometry (reference value: 0.637%); assay type: functional; in short: as §2
[23] = tested on: A549; experiment: Induction of apoptosis in human A549 cells assessed as viable cells at 0.5 uM after 48 hrs by Annexin V-FITC/propidium iodide staining based flow cytometry (reference value: 98%); assay type: functional; conditions: A549, 48 h, read-out: Activity; in short: as §2
[24] = target: Histone deacetylase 1 (Homo sapiens, UniProt Q13547); experiment: Inhibition of recombinant human His tagged HDAC1 expressed in baculovirus infected insect cells assessed as decrease in deacetylation of FLUOR DE LYS Green substrate preincubated for 10 mins followed by substrate addition and measured after 30 mins by fluorescence based assay
[25] = tested on: SMMC-7721; experiment: Antiproliferative activity against human SMMC7721 cells assessed as decrease in cell viability after 72 hrs by CCK-8 assay; assay type: functional, cell-based; conditions: SMMC-7721, 72 h; in short: as §3
[26] = tested on: A549; experiment: Induction of apoptosis in human A549 cells assessed as necrotic cells at 2 uM after 48 hrs by Annexin V-FITC/propidium iodide staining based flow cytometry (reference value: 0.135%); assay type: functional; in short: as §2
[27] = tested on: A549; experiment: Induction of apoptosis in human A549 cells assessed as early apoptotic cells at 0.5 uM after 48 hrs by Annexin V-FITC/propidium iodide staining based flow cytometry (reference value: 1.19%); assay type: functional; in short: as §2

Histone deacetylase 1, sequence (Q13547 whole entry): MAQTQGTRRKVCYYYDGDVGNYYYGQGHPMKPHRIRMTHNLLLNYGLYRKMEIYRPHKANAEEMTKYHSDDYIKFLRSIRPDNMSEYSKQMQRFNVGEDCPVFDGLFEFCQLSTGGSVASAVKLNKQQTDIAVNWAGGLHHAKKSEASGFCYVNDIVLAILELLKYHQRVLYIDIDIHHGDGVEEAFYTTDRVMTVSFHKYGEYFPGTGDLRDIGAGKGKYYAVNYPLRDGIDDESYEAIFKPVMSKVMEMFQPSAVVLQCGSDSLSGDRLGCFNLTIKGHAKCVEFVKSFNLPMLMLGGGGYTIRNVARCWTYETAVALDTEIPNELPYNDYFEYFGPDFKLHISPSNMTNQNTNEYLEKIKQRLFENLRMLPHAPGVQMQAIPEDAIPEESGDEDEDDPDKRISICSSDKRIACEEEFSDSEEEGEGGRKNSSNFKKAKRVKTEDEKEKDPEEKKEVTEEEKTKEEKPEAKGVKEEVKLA
Histone deacetylase 3/NCoR1, sequence (O15379 whole entry): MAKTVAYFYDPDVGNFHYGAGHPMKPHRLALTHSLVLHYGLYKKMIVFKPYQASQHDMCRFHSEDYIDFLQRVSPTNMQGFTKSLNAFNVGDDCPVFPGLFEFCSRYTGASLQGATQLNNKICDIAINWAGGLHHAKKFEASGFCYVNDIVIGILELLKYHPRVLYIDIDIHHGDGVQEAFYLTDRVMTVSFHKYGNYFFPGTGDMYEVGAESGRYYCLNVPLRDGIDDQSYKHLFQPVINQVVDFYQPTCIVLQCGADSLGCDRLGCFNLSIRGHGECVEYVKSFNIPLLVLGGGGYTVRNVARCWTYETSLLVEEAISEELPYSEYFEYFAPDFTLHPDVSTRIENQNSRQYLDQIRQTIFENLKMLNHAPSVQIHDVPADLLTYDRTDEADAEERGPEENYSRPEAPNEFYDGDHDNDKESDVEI
Histone deacetylase 3/NCoR1, sequence (O75376 whole entry, further chain): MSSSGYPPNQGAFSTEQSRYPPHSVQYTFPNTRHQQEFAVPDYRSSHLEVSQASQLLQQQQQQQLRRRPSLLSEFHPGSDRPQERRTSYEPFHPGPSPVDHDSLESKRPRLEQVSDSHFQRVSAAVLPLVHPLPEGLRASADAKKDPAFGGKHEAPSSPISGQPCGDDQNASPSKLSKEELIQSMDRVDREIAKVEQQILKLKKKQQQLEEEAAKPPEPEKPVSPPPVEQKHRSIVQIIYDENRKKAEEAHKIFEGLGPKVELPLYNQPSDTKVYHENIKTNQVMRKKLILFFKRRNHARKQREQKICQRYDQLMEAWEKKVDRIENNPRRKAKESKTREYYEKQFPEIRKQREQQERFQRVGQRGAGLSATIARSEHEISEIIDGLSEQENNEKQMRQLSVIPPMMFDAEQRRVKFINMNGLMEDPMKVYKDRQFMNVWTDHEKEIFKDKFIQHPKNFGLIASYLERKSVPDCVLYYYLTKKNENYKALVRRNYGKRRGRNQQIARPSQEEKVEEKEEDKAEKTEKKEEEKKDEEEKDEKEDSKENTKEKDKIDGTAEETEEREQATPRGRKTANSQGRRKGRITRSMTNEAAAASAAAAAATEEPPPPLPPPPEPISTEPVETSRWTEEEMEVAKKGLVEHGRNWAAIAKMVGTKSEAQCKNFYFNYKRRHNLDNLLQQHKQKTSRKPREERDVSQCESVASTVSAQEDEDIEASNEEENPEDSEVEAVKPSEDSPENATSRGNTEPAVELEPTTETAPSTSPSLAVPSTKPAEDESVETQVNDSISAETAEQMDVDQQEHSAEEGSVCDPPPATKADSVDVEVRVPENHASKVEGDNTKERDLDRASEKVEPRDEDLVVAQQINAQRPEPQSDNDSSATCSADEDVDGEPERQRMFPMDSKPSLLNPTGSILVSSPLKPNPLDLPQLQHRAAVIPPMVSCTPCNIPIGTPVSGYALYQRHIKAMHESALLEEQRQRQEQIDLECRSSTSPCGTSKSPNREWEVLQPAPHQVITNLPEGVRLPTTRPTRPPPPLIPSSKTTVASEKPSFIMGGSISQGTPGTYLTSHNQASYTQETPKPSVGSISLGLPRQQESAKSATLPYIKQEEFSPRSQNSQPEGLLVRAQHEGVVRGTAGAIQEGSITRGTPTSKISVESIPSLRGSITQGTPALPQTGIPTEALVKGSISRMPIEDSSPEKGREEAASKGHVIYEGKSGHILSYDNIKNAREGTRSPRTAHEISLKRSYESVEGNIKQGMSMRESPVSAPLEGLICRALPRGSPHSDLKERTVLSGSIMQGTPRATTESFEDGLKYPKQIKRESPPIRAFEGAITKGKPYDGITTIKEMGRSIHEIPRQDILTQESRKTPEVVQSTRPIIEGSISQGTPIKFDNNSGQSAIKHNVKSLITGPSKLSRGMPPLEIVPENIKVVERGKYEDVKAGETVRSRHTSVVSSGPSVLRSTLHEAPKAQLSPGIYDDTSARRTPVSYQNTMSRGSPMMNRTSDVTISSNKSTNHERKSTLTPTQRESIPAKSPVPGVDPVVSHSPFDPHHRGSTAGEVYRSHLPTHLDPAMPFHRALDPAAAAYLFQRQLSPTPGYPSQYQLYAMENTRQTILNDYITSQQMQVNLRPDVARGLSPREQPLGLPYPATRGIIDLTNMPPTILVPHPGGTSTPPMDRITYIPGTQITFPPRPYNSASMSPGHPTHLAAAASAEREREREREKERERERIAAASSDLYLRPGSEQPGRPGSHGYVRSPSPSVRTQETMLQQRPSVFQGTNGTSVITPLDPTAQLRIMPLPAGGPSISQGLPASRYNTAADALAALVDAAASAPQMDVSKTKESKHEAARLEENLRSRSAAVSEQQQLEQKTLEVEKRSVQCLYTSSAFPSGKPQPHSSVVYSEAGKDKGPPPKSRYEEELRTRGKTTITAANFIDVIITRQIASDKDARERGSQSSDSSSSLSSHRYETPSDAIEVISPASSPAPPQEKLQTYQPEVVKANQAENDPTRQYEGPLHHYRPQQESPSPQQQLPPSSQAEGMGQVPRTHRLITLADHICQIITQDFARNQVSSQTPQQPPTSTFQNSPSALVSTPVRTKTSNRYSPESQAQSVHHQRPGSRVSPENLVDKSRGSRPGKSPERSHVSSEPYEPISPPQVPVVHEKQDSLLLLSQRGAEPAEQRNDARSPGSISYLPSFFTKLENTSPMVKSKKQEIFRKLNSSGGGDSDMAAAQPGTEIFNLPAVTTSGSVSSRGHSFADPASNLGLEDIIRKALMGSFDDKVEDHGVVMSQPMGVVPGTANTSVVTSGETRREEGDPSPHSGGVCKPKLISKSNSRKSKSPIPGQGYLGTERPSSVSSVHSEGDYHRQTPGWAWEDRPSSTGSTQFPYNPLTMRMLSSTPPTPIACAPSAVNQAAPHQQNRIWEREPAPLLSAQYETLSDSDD

SMILES | half-life [1] [h] | Activity [2] | Activity [3] [%] | viability at 1 µM [4] [%] | IC50 [5] [nM] | clearance [6] [mL/min/kg] | inhibition of growth at 8 µM [7] [%] | inhibition in vivo at 25 mg/kg [8] [%] | IC50 [9] [nM] | IC50 [10] [nM] | Activity [11] [%] | Activity [12] [%] | inhibition of growth at 2 µM [13] [%] | Activity [14] [%] | inhibition of growth at 2 µM [15] [%] | IC50 [16] [nM] | inhibition [17] | Activity [18] [%] | Activity [19] [%] | inhibition of growth at 8 µM [20] [%] | further results
COc1ccc(SCc2ccc(C(=O)Nc3ccccc3N)cc2)cc1 | 2.24 | Dose-dependent effect | 5.65 | 67.9 | > 32000 | 90.1 | 80.1 | 57.9 | 4040 | 2570 | 48.06 | 64.38 | 10.2 | 26.6 | 73.3 | 136 | Dose-dependent effect | 41.07 | 17.55 | 79.7 | Activity [21]: 19.8%; Activity [22]: 15%; viability at 0.5 µM [23]: 66%; IC50 [24]: 16 nM; IC50 [25]: 2170 nM; Activity [26]: 20.3%; Activity [27]: 5.21%
CCc1ccc(SCc2ccc(C(=O)Nc3ccccc3N)cc2)cc1 | 2.59 | Dose-dependent effect | 6.55 | 70.4 | > 32000 | 76.3 | 82.9 | 62.7 | 3660 | 3040 | 66.48 | 33.89 | 19.6 | 16.7 | 40.7 | 215 | Dose-dependent effect | 30.39 | 12.56 | 71 | Activity [21]: 6.52%; Activity [22]: 7.08%; viability at 0.5 µM [23]: 80.8%; IC50 [24]: 71 nM; IC50 [25]: 1750 nM; Activity [26]: 13.2%; Activity [27]: 11%
